The text below walks through data of ChEMBL document CHEMBL4390676, “Discovery of Bisubstrate Inhibitors for Protein N-Terminal Methyltransferase 1” (J Med Chem, 2019).

The target of assay [1] is T1, N-terminal Xaa-Pro-Lys N-methyltransferase 1 (Homo sapiens, UniProt Q9BV86).
T1 sequence (Q9BV86 whole entry): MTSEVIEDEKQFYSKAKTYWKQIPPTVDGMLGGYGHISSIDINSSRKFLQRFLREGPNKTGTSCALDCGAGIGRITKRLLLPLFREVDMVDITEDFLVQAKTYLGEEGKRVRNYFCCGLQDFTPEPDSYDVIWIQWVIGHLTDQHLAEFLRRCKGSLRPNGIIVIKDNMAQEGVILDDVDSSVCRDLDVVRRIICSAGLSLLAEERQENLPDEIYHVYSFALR
Put plainly: Inhibition of recombinant human full-length His6-tagged NTMT1 (1 to 222 residues) expressed in Escherichia coli BL21-CodonPlus(DE3)-RIL competent cells using peptide substrate in presence of SAM by fluorescence assay. In a few lines:
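SAHH-coupled fluorescence assay that tracks SAH formation by NTMT1. SAM and peptide substrate GPKRIA are each at their Km values. IC50 is taken from dose–response curves, n = 3.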

Assay [2] concerns the target T2, N-terminal Xaa-Pro-Lys N-methyltransferase 1 (Homo sapiens) (UniProt Q9BV86).
T2 sequence (whole entry): T1 sequence (Q9BV86 whole entry)
In words: Inhibition of recombinant human full-length His6-tagged NTMT1 (1 to 222 residues) expressed in Escherichia coli BL21-CodonPlus(DE3)-RIL competent cells assessed as reduction in GPKRIA trimethylation at 100 nM preincubated for 10 mins in presence of SAM followed by GPKRIA addition and measured after 20 mins by MALDI TOF-MS analysis. Put shortly: (§1)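 Orthogonal MALDI-MS assay that directly follows α-N-amine methylation of substrate peptide GPKRIA by NTMT1 over 20 min. Methylated peptide products were monitored by mass spectrometry.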

Assay [3] deals with T2, N-terminal Xaa-Pro-Lys N-methyltransferase 1 (Homo sapiens). Put plainly: Inhibition of recombinant human full-length His6-tagged NTMT1 (1 to 222 residues) expressed in Escherichia coli BL21-CodonPlus(DE3)-RIL competent cells assessed as reduction in GPKRIA di-methylation at 100 nM preincubated for 10 mins in presence of SAM followed by GPKRIA addition and measured after 20 mins by MALDI TOF-MS analysis. Put shortly: as §1

Assay [4] has the same target. In words: Inhibition of recombinant human full-length His6-tagged NTMT1 (1 to 222 residues) expressed in Escherichia coli BL21-CodonPlus(DE3)-RIL competent cells assessed as residual enzyme activity at 10 uM using GPKRIA as substrate preincubated for 10 mins in presence of SAM followed by substrate addition by fluorescence assay relative to control. Put shortly: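 NTMT1 residual activity […] with SAM and GPKRIA at Km. Values are means of triplicate experiments (n = 3).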

The target in assay [5] is Protein arginine N-methyltransferase 1 (Rattus norvegicus) (UniProt Q63009). Put plainly: Inhibition of rat His6-tagged PRMT1 expressed in Escherichia coli BL21(DE3) assessed as enzyme residual activity at 3.3 uM using H4-21 peptide as substrate preincubated for 10 mins in presence of SAM followed by substrate addition by fluorescence assay relative to control. Put shortly: (§2)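 Selectivity panel with inhibitor at 3.3, 10, 33 or 100 μM. Enzyme activity is given as percent of control, mean of duplicate experiments (n = 2).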
Sequence of Protein arginine N-methyltransferase 1 (Rattus norvegicus) (Q63009 whole entry, looked up): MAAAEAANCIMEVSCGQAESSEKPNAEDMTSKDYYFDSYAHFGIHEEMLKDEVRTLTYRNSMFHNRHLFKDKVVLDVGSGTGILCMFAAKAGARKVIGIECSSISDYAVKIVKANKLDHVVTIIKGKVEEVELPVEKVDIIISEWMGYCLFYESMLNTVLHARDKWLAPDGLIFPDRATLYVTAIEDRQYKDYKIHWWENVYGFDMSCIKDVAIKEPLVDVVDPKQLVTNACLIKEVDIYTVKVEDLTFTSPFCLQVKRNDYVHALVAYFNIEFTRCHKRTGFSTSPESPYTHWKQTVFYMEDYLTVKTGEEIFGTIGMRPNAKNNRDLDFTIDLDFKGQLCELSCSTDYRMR

For assay [6], the target named is T3, Histone-lysine N-methyltransferase SETD7 (Homo sapiens) (UniProt Q8WTS6).
T3 sequence (whole entry): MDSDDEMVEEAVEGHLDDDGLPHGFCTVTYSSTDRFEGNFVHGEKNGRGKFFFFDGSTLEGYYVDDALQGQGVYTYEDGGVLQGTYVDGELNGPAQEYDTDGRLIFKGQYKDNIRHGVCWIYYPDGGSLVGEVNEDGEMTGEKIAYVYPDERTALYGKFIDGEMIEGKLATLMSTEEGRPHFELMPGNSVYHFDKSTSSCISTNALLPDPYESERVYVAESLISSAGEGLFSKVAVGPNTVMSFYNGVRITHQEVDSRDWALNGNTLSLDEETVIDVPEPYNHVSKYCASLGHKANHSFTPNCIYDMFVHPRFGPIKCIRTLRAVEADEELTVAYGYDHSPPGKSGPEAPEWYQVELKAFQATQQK
In words: Inhibition of human His-tagged SETD7 (1 to 366 residues) expressed in Escherichia coli assessed as enzyme residual activity at 3.3 uM using H3-21 peptide as substrate preincubated for 10 mins in presence of SAM followed by substrate addition by fluorescence assay relative to control. In a few lines: as §2

For assay [7], the target named is T3, Histone-lysine N-methyltransferase SETD7 (Homo sapiens). Put plainly: Inhibition of human His-tagged SETD7 (1 to 366 residues) expressed in Escherichia coli assessed as enzyme residual activity at 10 uM using H3-21 peptide as substrate preincubated for 10 mins in presence of SAM followed by substrate addition by fluorescence assay relative to control. Put shortly:
as §2

For assay [8] the target is unchanged. In words: Inhibition of human His-tagged SETD7 (1 to 366 residues) expressed in Escherichia coli assessed as enzyme residual activity at 33 uM using H3-21 peptide as substrate preincubated for 10 mins in presence of SAM followed by substrate addition by fluorescence assay relative to control. In a few lines:
as §2

The target of assay [9] is T4, Histone-lysine N-methyltransferase EHMT2 (Homo sapiens) (UniProt Q96KQ7).
T4 sequence (whole entry): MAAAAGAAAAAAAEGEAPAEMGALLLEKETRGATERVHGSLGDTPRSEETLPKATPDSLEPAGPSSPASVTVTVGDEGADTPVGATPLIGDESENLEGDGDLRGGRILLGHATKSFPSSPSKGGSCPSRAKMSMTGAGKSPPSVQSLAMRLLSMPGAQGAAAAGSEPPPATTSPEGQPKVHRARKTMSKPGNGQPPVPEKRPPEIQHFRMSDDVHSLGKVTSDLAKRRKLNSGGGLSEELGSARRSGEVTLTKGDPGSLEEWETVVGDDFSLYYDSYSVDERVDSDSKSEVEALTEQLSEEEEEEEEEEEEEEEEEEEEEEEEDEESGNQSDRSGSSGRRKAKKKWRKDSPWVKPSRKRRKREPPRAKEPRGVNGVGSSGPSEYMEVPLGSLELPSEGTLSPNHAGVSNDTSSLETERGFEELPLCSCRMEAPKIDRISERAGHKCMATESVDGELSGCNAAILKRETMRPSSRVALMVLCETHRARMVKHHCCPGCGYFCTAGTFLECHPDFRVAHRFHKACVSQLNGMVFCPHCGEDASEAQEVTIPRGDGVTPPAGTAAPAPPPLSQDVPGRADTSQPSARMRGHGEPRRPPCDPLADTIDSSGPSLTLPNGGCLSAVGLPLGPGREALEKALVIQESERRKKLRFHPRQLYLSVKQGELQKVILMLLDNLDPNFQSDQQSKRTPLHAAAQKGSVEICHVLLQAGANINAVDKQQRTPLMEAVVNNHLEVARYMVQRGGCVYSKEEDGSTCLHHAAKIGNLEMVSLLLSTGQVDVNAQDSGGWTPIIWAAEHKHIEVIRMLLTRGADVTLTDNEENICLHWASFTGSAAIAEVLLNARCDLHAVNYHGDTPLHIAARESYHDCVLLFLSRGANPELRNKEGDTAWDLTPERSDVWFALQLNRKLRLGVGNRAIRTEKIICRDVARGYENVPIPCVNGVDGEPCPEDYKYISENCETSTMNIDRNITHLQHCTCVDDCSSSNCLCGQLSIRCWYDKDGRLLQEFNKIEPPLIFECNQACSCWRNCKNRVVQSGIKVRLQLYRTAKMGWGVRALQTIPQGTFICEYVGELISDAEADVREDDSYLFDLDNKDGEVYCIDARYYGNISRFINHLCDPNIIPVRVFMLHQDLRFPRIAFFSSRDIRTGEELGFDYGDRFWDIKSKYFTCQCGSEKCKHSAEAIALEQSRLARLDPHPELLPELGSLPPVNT
In words: Inhibition of human His-tagged G9a (913 to 1193 residues) expressed in Escherichia coli BL21-CodonPlus(DE3)-RIL assessed as enzyme residual activity at 100 uM using H3-21 peptide as substrate preincubated for 10 mins in presence of SAM followed by substrate addition by fluorescence assay relative to control. Put shortly:
as §2

Assay [10] has as its target Protein arginine N-methyltransferase 1 (Rattus norvegicus, UniProt Q63009). In words: Inhibition of rat His6-tagged PRMT1 expressed in Escherichia coli BL21(DE3) using H4-21 peptide as substrate preincubated for 10 mins in presence of SAM followed by substrate addition by fluorescence assay.
Assay [11] is described as follows: Inhibition of Trypanosoma brucei N-terminal His6-tagged PRMT7 expressed in Escherichia coli BL21-CodonPlus(DE3)-RIL using H4-21 peptide as substrate preincubated for 10 mins in presence of SAM followed by substrate addition by fluorescence assay.
Assay [12] deals with T2, N-terminal Xaa-Pro-Lys N-methyltransferase 1 (Homo sapiens). Put plainly: Bi-substrate inhibition of recombinant human full-length His6-tagged NTMT1 (1 to 222 residues) expressed in Escherichia coli BL21-CodonPlus(DE3)-RIL competent cells using varying levels of GPKRIA as substrate preincubated for 10 mins in presence of varying levels of SAM followed by substrate addition by fluorescence assay. In a few lines: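 Kinetic mechanism study in the SAHH-coupled fluorescence assay. IC50 curves were run at varying SAM with fixed GPKRIA, and at varying GPKRIA with fixed SAM. IC50 values were plotted against SAM or peptide concentration by linear regression.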

Assay [13] has the same target. Put plainly: Inhibition of recombinant human full-length His6-tagged NTMT1 (1 to 222 residues) expressed in Escherichia coli BL21-CodonPlus(DE3)-RIL competent cells at 10 uM using GPKRIA as substrate preincubated for 10 mins in presence of SAM followed by substrate addition by fluorescence assay.

SMILES strings stand for the structures. Calls of active or inactive are those of the source. No cut-off for these calls is given here. Residues, ends and D or L forms follow the SMILES beside them. *: point of attachment. X1 = Nc1ncnc2c1ncn2[C@@H]1O[C@H](CN(CCCN2CCC[C@H]2C(=O)*)CC[C@H](N)C(=O)O)[C@@H](O)[C@H]1O Bounds are passed on as bounds.

Sequence of Protein arginine N-methyltransferase 1 (Q63009 whole entry): as the sequence (Q63009 whole entry, looked up) above

For the compound `N=C(N)NCCC[C@H](NC(=O)[C@H](CCCNC(=N)N)NC(=O)[C@H](CCCNC(=N)N)NC(=O)[C@@H]1CCCN1C(=O)CNCCCN(CC[C@H](N)C(=O)O)C[C@H]1O[C@@H](n2cnc3c(N)ncnc32)[C@H](O)[C@@H]1O)C(=O)N[C@@H](CO)C(N)=O`, the IC50 in assay [1] turned out to be 0.94 µM.

For the compound `CC[C@H](C)[C@H](NC(=O)[C@H](CCCNC(=N)N)NC(=O)[C@H](CCCCN)NC(=O)[C@@H]1CCCN1C(=O)[C@@H]1CCCN1CCCN(CC[C@H](N)C(=O)O)C[C@H]1O[C@@H](n2cnc3c(N)ncnc32)[C@H](O)[C@@H]1O)C(=O)N[C@@H](C)C(N)=O` (X1-PKRIA-NH2), the inhibition entry in assay [2], in [3] and in assay [12] was “Active” in each case. For the same compound, the Activity in [4] was 14%; in assay [5], 97%; in assay [6] it was 94%; in [7], 99%; in assay [8], 97%; in assay [9] it was 78%. Also, the figures for the concentration for half-maximal inhibition (IC50) in assay [10] and in [11] were over 33 µM and over 10 µM, respectively.

In the case of `Nc1ncnc2c1ncn2C1O[C@H](CN(CCCN2CCC[C@H]2C(=O)O)CC[C@H](N)C(=O)O)[C@@H](O)[C@H]1O` (single isomer, unassigned), the inhibition entry in [13] was “inactive”.

As usually defined, the IC50 is the concentration that gives 50% inhibition.
